From PubChem
Sampled rows, rich in hits. Any-hit rate of the full collection: about 2%.
Hep lipid drop = hepatic lipid droplet formation modulation; AML12 mouse hepatocytes, oleate lipid droplets, BODIPY imaging; inhibition, % at 6.5 µM; 0.4% of 240,000 active;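 active = lipid droplet intensity inhibited by at least 50%, with more than 500 cells counted; inconclusive = wells with under 300 cells, treated as cytotoxic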
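Material: mouse AML12 hepatocyte cell line, fixed after treatment; Timing: compound with oleate, overnight; Technique: high-content imaging of BODIPY-stained droplets and DAPI nuclei; Probe or stimulus: oleate, 100 µM final; Dosing: compound at 6.5 µM only.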
PfM18AAP inh = blocks P. falciparum M18 aspartyl aminopeptidase. recombinant PfM18AAP, H-Glu-NHMec fluorogenic cleavage. inhibition, % at 7.35 µM. 1.2% of 290,000 active;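 active = inhibition above the campaign mean inhibition over all tested compounds plus 3 SD, cut at about 28% in these data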;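 note: 0% = plate median of test compound wells and 100% = 2 mM ZnCl2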
RBBP9 inhibitor = human RBBP9 hydrolase inhibition; 0.2% of 220,000 active; recombinant RBBP9, FP-Rh probe fluorescence polarization; AID 1515; inhibition, % at 7.94 µM;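 active = inhibition above the campaign mean of all tested compounds plus 3 SD, cut at about 14% in these data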;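 note: plate controls were DMSO wells with RBBP9 for no effect and wells lacking RBBP9 protein for full effect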
Target sequence (O75884 whole entry, looked up): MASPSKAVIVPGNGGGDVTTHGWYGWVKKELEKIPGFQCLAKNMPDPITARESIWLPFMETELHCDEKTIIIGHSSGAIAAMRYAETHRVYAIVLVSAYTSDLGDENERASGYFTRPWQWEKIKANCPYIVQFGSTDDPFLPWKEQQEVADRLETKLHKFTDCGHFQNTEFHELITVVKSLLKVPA
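System: RBBP9 protein | Quantity: 2.5 µM RBBP9 dispensing solution, before mixing | Reagent: FP-Rh probe, 375 nM dispensing solution | Timing: Enzyme-compound preincubation 30 min, then probe labeling 45 min, 25 °C | Measured by: Fluorescence polarization | Read-out: % inhibition | Replication: One well per compound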
TbHK1 inh = blocks Trypanosoma brucei hexokinase 1 activity | 0.11% of 220,000 active | recombinant TbHK1, G6PDH-coupled NADH A340 | inhibition, % at 10 µM;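 active = inhibition of 50% or more in the single-dose primary screen; inactive = inhibition below 50%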
TNF necrop inh = TNF-alpha cell death inhibition in Jurkat FADD-/- cells. Jurkat FADD-/- TNF necroptosis rescue, ATP luminescence, 24 h; 0 = TNF only, 100 = no-TNF cells. activation (protection from cell death), % at 10 µM. 0.068% of 220,000 active. AID 463075;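 active = activation, meaning protection from cell death, of at least 50% relative to plate controls; inactive = activation below 50%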;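 note: necroptosis triggered by 40 ng/mL TNF-alpha added together with compound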
zVAD death inh = blocks zVAD induced death of L929 cells; viability rescue, % at 10 µM; 0.38% of 220,000 active; AID 1377; L929 zVAD necroptosis rescue, ATP luminescence, 24 h; with zVAD 60 µM;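 active = activation, scaled between plate controls, above about 75%, limit read from the data; inactive = activation under that limit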;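 note: 0% = zVAD with DMSO and 100% = DMSO alone without zVAD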
Hep lipid conf = hepatic lipid droplet formation inhibition, confirmed; shares compounds with Hep lipid drop; AML12 mouse hepatocytes, BODIPY lipid droplet imaging; droplets induced with 100 µM oleic acid; inhibition, % at 5.2 µM; 65% of 870 active;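 active = inhibition of lipid droplet metric at least 50%, with more than 300 cells in each of four replicates; inconclusive = wells under 300 cells, flagged as toxic or low count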;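 note: plate controls were DMSO with oleic acid for no effect and 5 µM Triacsin-C for full effect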
AML12 cytotox = counter-screen for cytotoxicity in AML12 mouse hepatocytes; shares compounds with Hep lipid drop; DAPI nuclear morphology cytotoxicity imaging; active compounds read high; cells fed 100 µM oleate overnight; z-score at 5 µM; 3% of 870 active; AID 463200; in the data active = z-score above about 6.3;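 note: compound exposure lasted overnight at 37 °C before fixation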
AML12 tox ATP = AML12 hepatocyte cytotoxicity, confirmed; shares compounds with Hep lipid drop; AML12 mouse hepatocyte viability, ATP luminescence; cells loaded with 100 µM oleic acid; cytotoxicity, % at 50 µM; 530 tested, under 10 active;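 active = cytotoxicity above 50% in each of four replicates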;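 note: compound exposure lasted overnight at 37 °C before the ATP read; 0% = DMSO-treated cells and 100% = wells with no cells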
* = called active by the depositor; ? = inconclusive; nt = no result given.

SMILES	Hep lipid drop	PfM18AAP inh	RBBP9 inhibitor	TbHK1 inh	TNF necrop inh	zVAD death inh	Hep lipid conf	AML12 cytotox	AML12 tox ATP
CCOc1ccc(CCNC(=O)CCC(=O)N2CCOc3ccccc32)cc1OCC	83*	-5	nt	nt	nt	nt	111*	-0.36	17
CCOC(=O)c1ccc(NC(=O)CCOc2ccc(C)cc2)cc1	66*	3	-7	0	3	-1	90*	-0.81	6
CCOc1ccc(CCNC(=O)c2cc(-c3ccccc3)c(N3CCOCC3)s2)cc1OCC	100*	-11	nt	nt	nt	nt	112*	-0.1	-13
Cc1ccc(-c2cc(-c3c(C)nn(C)c(=O)c3N)[nH]n2)cc1	56*	5	-8	3	3	1	79*	-0.36	nt
Cc1cc2c(cc1S(=O)(=O)Nc1c(C)cccc1C)n(C)c(=O)c(=O)n2C	71*	4	nt	nt	nt	nt	92*	-0.12	8
Cc1ccc(NC(=O)CN(C)S(=O)(=O)c2cccs2)c(Br)c1	63*	-2	nt	nt	nt	nt	20	-0.33	nt
O=C(Nc1ccccc1)c1ccc(NCC2CCCO2)c(S(=O)(=O)N2CCOCC2)c1 (stereo unspecified)	51*	-7	-7	-10	2	0	21	0.057	nt
O=C(NCc1ccc2c(c1)OCO2)c1cc(-c2ccccc2)c(N2CCOCC2)s1	73*	0	nt	nt	nt	nt	109*	-1.1	-8
Cn1c(SCC(=O)c2ccc(-c3ccccc3)cc2)nnc1-c1ccco1	-32	-12	-13	18	-2	2	nt	nt	nt
O=C(CCC(=O)N1CCOc2ccccc21)NCCc1ccccc1	-10	-7	nt	nt	nt	nt	nt	nt	nt
CCOC(=O)c1ccc(NC(=O)Nc2cccc(C)n2)cc1	8	6	-6	2	1	68	nt	nt	nt
CCN1CCN(Cc2ccc(NC(=O)c3ccc(C)c(NC(=O)c4ccc5n[nH]nc5c4)c3)cc2C(F)(F)F)CC1	3	nt	nt	8	2	72	nt	nt	nt
Cc1ccc(-n2cccc2/C=C2/NC(=O)N(CC(=O)Nc3cccc(C)c3)C2=O)cc1	90*	-2	6	-4	2	0	110*	0.011	12
NC(=O)C1CCN(Cc2nc3cc(C(F)(F)F)ccc3c(=O)[nH]2)CC1	-1	-4	-11	4	2	0	nt	nt	nt
COc1ccc(OC)c(C2Nc3ccccc3NC3=C2C(=O)CC(C)(C)C3)c1 (stereo unspecified)	-8	-6	nt	nt	nt	nt	nt	nt	nt
CCOc1ccccc1N1CCN(C(=O)NCc2ccc(C)cc2)CC1	65*	1	nt	nt	nt	nt	41	0.48	7
CN(C)C(=O)c1cc(C(=O)c2ccc(C(F)(F)F)cc2)c[nH]1	nt	-4	nt	nt	nt	nt	nt	nt	nt
COc1ccc(CCNC(=O)CN2C(=O)c3cccc4cccc(c34)C2=O)cc1OC	56*	-8	-4	-14	0	2	92*	-0.014	4
Cc1noc(C)c1C(=O)Nc1ccc(F)cc1F	55*	-5	-2	-7	2	0	28	-0.47	nt
CC(=O)Nc1ccc(C(=O)NCC2(N3CCCCC3)CCCCC2)cc1	-13	14	nt	nt	nt	nt	nt	nt	nt
CCn1c(CNC(=O)c2cccnc2)cc2ccccc21	-2	6	nt	nt	nt	nt	nt	nt	nt
Cc1cccc(N(C(=O)CNC(=O)c2ccco2)C(C(=O)NCC2CCCO2)c2ccccc2)c1 (stereo unspecified)	-9	2	-10	-1	-3	1	nt	nt	nt
Cc1cccc(C(C(=O)NC2CCCC2)N(C(=O)c2csnn2)C2CC2)c1 (stereo unspecified)	2	2	nt	nt	nt	nt	nt	nt	nt
CC(=O)Nc1ccc(S(=O)(=O)N2CCN(CC3CC4C=CC3C4)CC2)cc1 (stereo unspecified)	5	-7	-6	-8	3	9	nt	nt	nt
CC(C)(C)c1ccc(-c2csc(NNC3=NCCCCC3)n2)cc1	60*	14	-1	2	-10	-1	100*	-0.65	12
SMILES	Hep lipid drop	PfM18AAP inh	RBBP9 inhibitor	TbHK1 inh	TNF necrop inh	zVAD death inh	Hep lipid conf	AML12 cytotox	AML12 tox ATP
O=C(Cn1nnc(-c2ccc([N+](=O)[O-])cc2)n1)NNC(=O)c1ccccc1	59*	-9	nt	nt	nt	nt	29	0.18	nt
CC(C)COC(=O)N1C[C@H](O)C[C@H]1C(=O)Nc1ccc(Cl)cc1	-14	-1	nt	nt	nt	nt	nt	nt	nt
CCN(CC(=O)Nc1c(F)cccc1F)C(=O)CCCc1c[nH]c2ccccc12	82*	-6	nt	nt	nt	nt	105*	-0.5	8
O=C(O)C1CCC(NSc2ccccc2[N+](=O)[O-])CC1 (stereo unspecified)	-13	13	-11	3	-5	0	nt	nt	nt
COc1cccc(/C=C/C(=O)NCc2ccc3c(c2)OCO3)c1	-25	0	nt	nt	nt	nt	nt	nt	nt
COc1ccc(C[C@H]2CN3C(=NC[C@@H]3Cc3ccccc3)N2CCNC(=O)c2ccc(C)c(Br)c2)cc1	-24	-6	5	20	-16	1	nt	nt	nt
O=C(CSC1=NC2(CCCCCC2)N=C1c1ccccc1)Nc1ccc2c(c1)OCCO2	59*	-3	-2	-1	5	6	69*	-0.48	-23
NS(=O)(=O)c1ccc(Nc2nc(-c3ccc(F)cc3)cs2)cc1	-15	6	-7	-5	-1	1	nt	nt	nt
Clc1cccc(/C=N\Nc2nccs2)c1	nt	15	-2	-35	2	1	nt	nt	nt
CCC(C)(C)NC(=O)C(c1ccc(OC)cc1)N(Cc1cccs1)C(=O)CCC(=O)Nc1cc(C)on1 (stereo unspecified)	78*	0	-7	-1	1	-1	102*	0.51	12
CCOC(CNC(=O)c1ccc2c(c1)ncn2-c1cccc(F)c1)OCC	2	-2	-4	2	1	69	nt	nt	nt
CCCCC[n+]1cccc2c3ccccc3ccc21	-6	-14	6	-8	-5	0	nt	nt	nt
CCOc1ccc(C2=Nc3ccc(Br)cc3C(c3ccc(N4CCOCC4)cc3)=NN2)cc1	62*	-1	-2	-20	2	0	23	-0.046	nt
CCc1ccccc1NC(=O)CSc1nc2ccccc2nc1N1CCOCC1	-1	4	nt	nt	nt	nt	nt	nt	nt
CCOC(=O)c1cc(NC(=O)N(C)C2CCCCC2)c(C)nc1C	54*	-2	nt	nt	nt	nt	81*	-0.98	10
Cc1ccc(C)c(S(=O)(=O)/N=C2\C=C(NS(=O)(=O)c3ccccc3)C(=O)c3ccccc32)c1	1	3	nt	nt	nt	nt	nt	nt	nt
